Values after ≈ are worked out from the molar mass of the structure shown.

For series [1], the system named is Pseudomonas aeruginosa. Nature of the series: Antibacterial activity against Pseudomonas aeruginosa ARC3505 after 24 hrs by broth microdilution method. The conditions noted are these: ARC3505, 24 h. Type of series: functional. Put shortly: (§1)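 Broth microdilution per CLSI. Bacterial suspension adjusted to 1×10^6 CFU/mL in cation-adjusted Mueller–Hinton broth and mixed 1:1 with 2-fold serial compound dilutions. Final DMSO 2.5% v/v. Plates incubated at 35 °C with shaking at 140 rpm for 24 h.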

The test system of series [2] is Acinetobacter baumannii. Nature of the series: Antibacterial activity against Acinetobacter baumannii ARC3515 after 24 hrs by broth microdilution method. The series is classed as functional. The conditions noted are these: ARC3515, 24 h. Put shortly:
as §1

For the next series, the system named is Staphylococcus aureus. As to the kind of experiment: Antibacterial activity against Staphylococcus aureus ATCC 29213 after 24 hrs by broth microdilution method. The series is classed as functional. The conditions noted are these: ATCC 29213, 24 h. The method in brief:
as §1

A further series relates to Enterococcus faecalis. Nature of the series: Antibacterial activity against Enterococcus faecalis ATCC 29212 after 24 hrs by broth microdilution method. The series is classed as functional. The following applies: ATCC 29212, 24 h. The method in brief: as §1
In series [3] the test system is Acinetobacter baumannii. As to the kind of experiment: Antibacterial activity against Acinetobacter baumannii ARC3489 after 24 hrs by broth microdilution method. Type of series: functional. The conditions noted are these: ARC3489, 24 h. Put shortly:
as §1

The test system of series [4] is Pseudomonas aeruginosa. As to the kind of experiment: Antibacterial activity against Pseudomonas aeruginosa PAO1 after 24 hrs by broth microdilution method. The following applies: PAO1, 24 h. Type of series: functional. The method in brief:
as §1

Series [5] relates to Pseudomonas aeruginosa. Nature of the series: Antibacterial activity against Pseudomonas aeruginosa ARC3509 after 24 hrs by broth microdilution method. The following applies: ARC3509, 24 h. Type of series: functional. Put shortly:
as §1

Series [6] in a line: Dissociation constant, pKa of compound by pH metric method. The series is classed as physicochemical. The method in brief:
(§2)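 Potentiometric (pH-metric) titration on an automated titrator, Gold Standard pH metric assay, run in triplicate.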

Series [7] concerns Acinetobacter baumannii. As to the kind of experiment: Antibacterial activity against Acinetobacter baumannii ARC3658 after 24 hrs by broth microdilution method. The series is classed as functional. The conditions noted are these: ARC3658, 24 h. Put shortly:
as §1

In series [8] the test system is Acinetobacter baumannii. Nature of the series: Antibacterial activity against Acinetobacter baumannii ARC3486 after 24 hrs by broth microdilution method. Type of series: functional. The following applies: ARC3486, 24 h. The method in brief: as §1
Series [9] in a line: Thermodynamic solubility of the compound at pH 7.4. The series is classed as physicochemical. The conditions noted are these: buffer; for solubility thermodynamic: read-out: Therm_solubility.
Series [10] deals with Pseudomonas aeruginosa. Nature of the series: Antibacterial activity against Pseudomonas aeruginosa harboring MexABCDXY deletion mutant after 24 hrs by broth microdilution method. Type of series: functional. Put shortly:
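Broth microdilution per CLSI. Bacterial suspensions adjusted to 1×10^6 CFU/mL in cation-adjusted Mueller–Hinton broth, mixed 1:1 with 2-fold serial compound dilutions (final DMSO 2.5% v/v). Incubation 35 °C, 140 rpm, 24 h.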

The test system of series [11] is Pseudomonas aeruginosa. As to the kind of experiment: Antibacterial activity against Pseudomonas aeruginosa ARC3514 after 24 hrs by broth microdilution method. The following applies: ARC3514, 24 h. Type of series: functional. The method in brief:
(§3)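 Broth microdilution per CLSI. Bacterial suspension adjusted to 1×10^6 CFU/mL in cation-adjusted Mueller–Hinton broth and mixed 1:1 with 2-fold serial compound dilutions. Plates incubated at 35 °C with shaking at 140 rpm for 24 h.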

The next series has as its system Candida albicans. As to the kind of experiment: Antifungal activity against Candida albicans ATCC 90028 after 24 hrs by broth microdilution method. Type of series: functional. The conditions noted are these: ATCC 90028, 24 h.
The test system of series [12] is Acinetobacter baumannii. As to the kind of experiment: Antibacterial activity against Acinetobacter baumannii ARC2780 after 24 hrs by broth microdilution method. The series is classed as functional. The following applies: ARC2780, 24 h. Put shortly:
as §3

The next series has as its system Enterobacter cloacae. Nature of the series: Antibacterial activity against Enterobacter cloacae ARC3528 after 24 hrs by broth microdilution method. Type of series: functional. The following applies: ARC3528, 24 h. The method in brief:
as §1

Series [13] relates to Pseudomonas aeruginosa. Nature of the series: Antibacterial activity against Pseudomonas aeruginosa ARC3606 after 24 hrs by broth microdilution method. Type of series: functional. The following applies: ARC3606, 24 h. The method in brief:
as §1

Series [14] deals with Pseudomonas aeruginosa. As to the kind of experiment: Antibacterial activity against Pseudomonas aeruginosa ARC3756 after 24 hrs by broth microdilution method. Type of series: functional. The following applies: ARC3756, 24 h. The method in brief:
as §3

A short description of series [15]: Dissociation constant, basic pKa of compound by pH metric method. The series is classed as physicochemical. The method in brief:
as §2

A short description of series [16]: Dissociation constant, acidic pKa of compound by pH metric method. Type of series: physicochemical. Put shortly:
as §2

As for `CCNC(=O)Nc1cc(-c2nc(C(F)(F)F)cs2)c(-c2cc3ncccc3nc2N2C3CCC2CN(C)C3)cn1`, the MIC against Pseudomonas aeruginosa [1] is 32 µg/mL (≈ 56.3 µM); in the series with Acinetobacter baumannii [2], 4 µg/mL (≈ 7.03 µM); against Staphylococcus aureus it was below 0.06 µg/mL; in the series on Enterococcus faecalis it was below 0.06 µg/mL; in the series on Acinetobacter baumannii [3], 2 µg/mL (≈ 3.52 µM); against Pseudomonas aeruginosa [4] it was 9.09 µg/mL (≈ 16 µM). The MIC with Pseudomonas aeruginosa [5] is 16 µg/mL (≈ 28.1 µM); in the series with Acinetobacter baumannii [7], 2 µg/mL (≈ 3.52 µM); against Acinetobacter baumannii [8] it was 2 µg/mL (≈ 3.52 µM); against Pseudomonas aeruginosa [10], 0.56 µg/mL (≈ 0.985 µM); against Pseudomonas aeruginosa [11], 8 µg/mL (≈ 14.1 µM); in the series with Candida albicans, above 64 µg/mL. Besides, the MIC with Acinetobacter baumannii [12] was 0.5 µg/mL (≈ 0.879 µM); with Enterobacter cloacae it was above 64 µg/mL; against Pseudomonas aeruginosa [13] it was 32 µg/mL (≈ 56.3 µM); with Pseudomonas aeruginosa [14], 16 µg/mL (≈ 28.1 µM). In addition, the pKa in series [6] worked out at 7.8. Moreover, the Therm_solubility entry in [9] (BLD = below limit of detection) is recorded as “Bld”.
Turning to `CCNC(=O)Nc1cc(-c2nc(C(F)(F)F)cs2)c(-c2cc(-c3n[nH]c(=O)o3)cnc2N2C3CCC2CN(C)C3)cn1`, the pKa in series [15] was found to be 7.8; in [16] it was 6.7. Also, the MIC against Pseudomonas aeruginosa [1] was 8 µg/mL (≈ 13.3 µM); against Acinetobacter baumannii [2] it was 1 µg/mL (≈ 1.66 µM); in the series with Staphylococcus aureus it was below 0.06 µg/mL; against Enterococcus faecalis it was below 0.06 µg/mL; in the series on Acinetobacter baumannii [3], 1 µg/mL (≈ 1.66 µM); in the series with Pseudomonas aeruginosa [4] it was 2.4 µg/mL (≈ 3.99 µM). In addition, the MIC with Pseudomonas aeruginosa [5] was 8 µg/mL (≈ 13.3 µM); against Acinetobacter baumannii [7], 1 µg/mL (≈ 1.66 µM); in the series with Acinetobacter baumannii [8], 2 µg/mL (≈ 3.32 µM); against Pseudomonas aeruginosa [10], 0.3 µg/mL (≈ 0.499 µM); in the series on Pseudomonas aeruginosa [11] it was 4 µg/mL (≈ 6.65 µM); with Candida albicans, above 64 µg/mL. Further, the MIC stood at 0.5 µg/mL (≈ 0.831 µM) against Acinetobacter baumannii [12], 32 µg/mL (≈ 53.2 µM) in the series with Enterobacter cloacae, 8 µg/mL (≈ 13.3 µM) in the series with Pseudomonas aeruginosa [13] and 8 µg/mL (≈ 13.3 µM) against Pseudomonas aeruginosa [14]. Besides, the solubility thermodynamic in [9] was 1490 µM (≈ 896 µg/mL).
Consider `CCNC(=O)Nc1cc(-c2nc(C3CC3)cs2)c(-c2cc(-c3n[nH]c(=O)o3)cnc2N2C3CCC2CN(C)C3)cn1`, for which the results for the pKa in series [15] and in [16] were 7.9 and 6.7, respectively. Further, the MIC was 4 µg/mL (≈ 6.97 µM) against Pseudomonas aeruginosa [1]; 2 µg/mL (≈ 3.49 µM) against Acinetobacter baumannii [2]; below 0.06 µg/mL against Staphylococcus aureus; below 0.06 µg/mL in the series with Enterococcus faecalis; 1 µg/mL (≈ 1.74 µM) against Acinetobacter baumannii [3]; 1.14 µg/mL (≈ 1.99 µM) against Pseudomonas aeruginosa [4]. For the same compound, the MIC is 4 µg/mL (≈ 6.97 µM) against Pseudomonas aeruginosa [5]; 1 µg/mL (≈ 1.74 µM) against Acinetobacter baumannii [7]; 2 µg/mL (≈ 3.49 µM) against Acinetobacter baumannii [8]; 0.23 µg/mL (≈ 0.401 µM) against Pseudomonas aeruginosa [10]; 2 µg/mL (≈ 3.49 µM) in the series with Pseudomonas aeruginosa [11]; above 64 µg/mL in the series with Candida albicans. In addition, the minimum inhibitory concentration (MIC) worked out at 0.5 µg/mL (≈ 0.872 µM) with Acinetobacter baumannii [12], 16 µg/mL (≈ 27.9 µM) with Enterobacter cloacae, 4 µg/mL (≈ 6.97 µM) with Pseudomonas aeruginosa [13] and 4 µg/mL (≈ 6.97 µM) in the series with Pseudomonas aeruginosa [14]. Moreover, the solubility thermodynamic in series [9] was 65.8 µM (≈ 37.7 µg/mL).

(Values after ChEMBL document CHEMBL4270612, “Discovery of dual GyrB/ParE inhibitors active against Gram-negative bacteria” (Eur J Med Chem, 2018).)
